Measurements published in ChEMBL document CHEMBL1833874, “Α-pyrones and diketopiperazine derivatives from the marine-derived actinomycete Nocardiopsis dassonvillei HR10-5” (J Nat Prod, 2011).
≈ marks a conversion by molar mass, not a printed value. Each block holds one compound with its values, some of them ahead of it.

What was measured:
A549 = experiment: Cytotoxicity against human A549 cells after 24 hrs by SRB assay; type: functional
Outline: (§1)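 HL-60 cells were assayed by MTT and A549 cells by SRB. Read-out is IC50, given in μM.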

HL-60 = experiment: Cytotoxicity against human HL60 cells after 72 hrs by MTT assay; type: functional, cell-based; conditions: HL-60, 72 h; outline: as §1
Bacillus subtilis = experiment: Antibacterial activity against Bacillus subtilis by agar dilution method; type: functional
Outline: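 Agar dilution, with the same panel also run against E. coli, A. aerogenes, P. aeruginosa, S. aureus and C. albicans. Read-out is the MIC, given in μM.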

MIC (Bacillus subtilis): 12 µM (≈ 2.5 µg/mL)
Structure (SMILES): CCc1ccc(/C(C)=C/[C@H](C)O)oc1=O [NOCAPYRONE G]
IC50 (A549): >=100 uM
IC50 (HL-60): ≥ 100 µM

MIC (Bacillus subtilis): 26 µM (≈ 5 µg/mL)
Structure (SMILES): CC/C=C(\C)c1ccc(CC)c(=O)o1 [NOCAPYRONE E]
IC50 (A549): >=100 uM
IC50 (HL-60): ≥ 100 µM

Structure (SMILES): COc1ccc(/C=c2/c(OC)n/c(=C\c3ccccc3)c(=O)n2C)cc1 [NOCAZINE B]
IC50 (A549): >=100 uM
IC50 (HL-60): ≥ 100 µM

Structure (SMILES): OC[C@@H]1COC(c2ccccc2O)=N1 [NOCAZOLINE A]
IC50 (A549): >=100 uM
IC50 (HL-60): ≥ 100 µM

Structure (SMILES): COc1ccc(/C=c2\nc(OC)/c(=C/c3ccc(OC)cc3)n(C)c2=O)cc1 [NOCAZINE A]
IC50 (A549): >=100 uM
IC50 (HL-60): ≥ 100 µM

Structure (SMILES): COc1ccc(/C=C2/C(=O)N[C@@H](Cc3ccccc3)C(=O)N2C)cc1 [NOCAZINE C]
IC50 (A549): >=100 uM
IC50 (HL-60): ≥ 100 µM

MIC (Bacillus subtilis): 14 µM (≈ 2.5 µg/mL)
Structure (SMILES): CC/C=C(\C)c1ccc(C)c(=O)o1 [NOCAPYRONE F]
IC50 (A549): >=100 uM
IC50 (HL-60): ≥ 100 µM
